Source: PubChem BioAssay (several laboratories)
Shown are actives, neighbours in structure and some others; about 2.4% of the full set was active somewhere.
SR-BI HDL uptake – inhibitors of SR-BI mediated HDL lipid uptake, primary screen, ldlA[mSR-BI] cells, fluorescence, single point; inhibition, % at 12.5 µM; ldlA[mSR-BI] CHO cells, DiI-HDL uptake fluorescence, 3 h; 320,000 compounds, 0.96% hits; AID 488896, 2010; Scavenger receptor class B member 1 (Mus musculus), Q61009;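 active = mean replicate inhibition of at least 70% and a set share of replicates each scoring 70 or more; inconclusive = meets just one of the two criteria; inactive = fails both criteria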;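 note: 0% = median of neutral control wells and 100% = median of positive control wells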
Calb FLC – C. albicans growth inhibition with fluconazole, primary screen, CaCi-2 strain, Alamar Blue fluorescence; 300,000 compounds, 0.57% hits; AID 1979, 2009; C. albicans CaCi-2 + fluconazole, 48 h; growth inhibition, % (test concentration not listed);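 active = growth inhibition above about 58% in most replicates, limit read from the data, passing the limit was not always enough; inconclusive = exactly half the replicates above a set limit; inactive = most replicates below a set limit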;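 note: all wells also contain fluconazole at 8 µg/ml as a sub-toxic cotreatment; 0% = median of DMSO wells and 100% = median of geldanamycin control wells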
m5-HT2A agonist – mouse Htr2a agonists via beta-arrestin recruitment, primary screen, cell-based, luminescence; 360,000 compounds, 0.66% hits; CHO-K1 mHTR2A beta-arrestin complementation; percent of 30 µM serotonin response; 5-hydroxytryptamine receptor 2A (Mus musculus), P35363; activation, % at 7.6 µM;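 active = activation above a run cutoff, the mean activation of all tested compounds plus 3 SD, cut at about 14% in these data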;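 note: 0% = plate median of compound wells and 100% = 30 µM serotonin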
Target sequence (P35363 whole entry, looked up): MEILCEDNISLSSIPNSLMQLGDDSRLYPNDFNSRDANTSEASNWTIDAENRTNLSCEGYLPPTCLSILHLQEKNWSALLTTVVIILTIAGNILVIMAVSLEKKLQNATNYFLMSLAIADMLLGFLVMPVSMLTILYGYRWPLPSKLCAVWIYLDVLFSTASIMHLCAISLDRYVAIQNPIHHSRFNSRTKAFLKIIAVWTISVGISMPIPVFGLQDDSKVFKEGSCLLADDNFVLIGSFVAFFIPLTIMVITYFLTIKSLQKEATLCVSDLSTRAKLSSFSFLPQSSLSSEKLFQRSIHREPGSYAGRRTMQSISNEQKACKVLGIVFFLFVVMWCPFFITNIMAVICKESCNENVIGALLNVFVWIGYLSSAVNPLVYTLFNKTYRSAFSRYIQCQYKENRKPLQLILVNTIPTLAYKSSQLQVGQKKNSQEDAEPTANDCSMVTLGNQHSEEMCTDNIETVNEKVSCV
SR-BI uptake up – activators of SR-BI mediated DiI-HDL uptake, primary screen, ldlA[mSR-BI] CHO cells, DiI fluorescence; 3 h; 100 = double the neutral-control signal; 320,000 compounds, 0.096% hits; activation, % at 12.5 µM;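 active = mean replicate activation of at least 60% and every replicate at or above 60%; inconclusive = mean or all-replicate condition met, but not both; inactive = mean below 60% and not all replicates reaching 60%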;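 note: 0% = median plate neutral-control signal and 100% = twice that signal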
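material = CHO ldlA[mSR-BI] cells | medium = Ham's F12 with 0.5% BSA, HEPES 25 mM, pH 7.4 | reagent = fluorescent DiI-HDL, 10 µg/mL final | compound dosing = single-point compound dose | incubation = 3 h, 37 °C | measured by = bottom-read fluorescence, 550/595 nm | measure = HDL uptake via cellular fluorescence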
MIN6 prolif – inducers of MIN6 beta-cell proliferation, primary screen, ATP luminescence, uHTS; proliferation, % at 10 µM; MIN6 cells proliferation, ATPlite luminescence, 48 h; cells starved in 0.2% serum; 100% = growth in 10% serum; AID 2380, 2010; 330,000 compounds, 0.29% hits;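 active = compounds whose signal lies at least 3.5 SD above the mean of all wells on their plate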;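 note: 0% = DMSO-treated cells in low-serum medium and 100% = 10% serum control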
Ins promoter up – insulin promoter activators in MIN6 cells, imaging, high-content screening, mouse beta cells; 190,000 compounds, 0.3% hits; z-score at 5 µM; MIN6 insulin promoter-GFP reporter; hits give high values;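 active = z-score above 3 at 5 µM with at least 500 cells counted in the well; inconclusive = wells under 500 cells, flagged as cytotoxic or low count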
* hit, by the source's call; ? = inconclusive; / = no result given.

SMILES	SR-BI HDL uptake	Calb FLC	m5-HT2A agonist	SR-BI uptake up	MIN6 prolif	Ins promoter up
O=C(CCl)N(c1ccc(Cl)cc1)c1c[nH]c2ccccc12	-4.8	113.3*	0.0	4.8	-6.0	?
CCOc1ccc(S(=O)(=O)N(C)c2ccc(OCC(=O)Nc3nc(-c4cc(OC)ccc4OC)cs3)cc2)cc1	82.0*	-2.1	8.8	-82.0	0.0	-0.1
CC[n+]1c(/C=C/N(C)c2ccccc2)n(-c2ccccc2)c2ccc(-c3nc4ccccc4s3)cc21	77.8*	116.4*	20.3*	-77.8	-4.0	/
COc1ccccc1-c1cnn2c(NC3CCCC3)cc(C)nc12	86.4*	-8.2	0.8	-86.4	-3.5	/
COC(=O)[C@]1(Cc2ccccc2)N[C@H](CN(C)C(=O)c2ccc(F)cc2)[C@@H]2C(=O)N(C)C(=O)[C@@H]21	-0.5	/	2.7	0.5	-2.5	/
COc1ccc(N2CC(C(=O)Nc3ccccc3C(=O)NCc3ccco3)CC2=O)cc1 (configuration not stated)	-26.7	1.0	-1.7	26.7	-2.0	-0.48
O=C(NCCc1ccccc1)[C@@H]1CC=C[C@@H]2CCN(Cc3ccc(Cl)c(Cl)c3)C(=O)[C@@H]21	2.7	-2.1	2.2	-2.7	-8.4	/
COc1ccc(S(=O)(=O)N2CCC(C)CC2)cc1Br	20.9	5.1	-5.2	-20.9	-1.7	0.46
C=C(C)COc1ccc(-c2nc(N)ncc2-c2ccc(OC)cc2)c(O)c1	28.4	/	/	-28.4	/	-0.66
O=C(CSc1cn(CCNC(=O)c2cccs2)c2ccccc12)NC1CCCC1	-23.3	0.0	0.6	23.3	1.4	0.57
COC(=O)c1ccc(C(=O)Nc2nc3cc(N)c(C)cc3s2)cc1	80.9*	/	-1.5	-80.9	-0.9	/
Cn1nc(C(F)(F)F)c2cc(C(=O)Nc3ccc(Cl)cc3)sc21	82.7*	-3.6	-1.8	-82.7	-5.0	-0.2
O=C1/C(=C\c2ccc(O)c(O)c2)SC(=S)N1Cc1ccccc1	82.9*	18.2	-4.3	-82.9	-6.7	/
Cn1c(NC(=O)c2ccc(F)c(F)c2)cc(=O)n(C)c1=O	-29.2	-6.3	-2.2	29.2	0.1	-0.32
NC(=O)NCCC1=CCCCC1	-93.5	-7.8	0.8	93.5*	2.9	-0.07
CCCCn1c(CN2CCN(C(=O)OCC)CC2)nc2c1c(=O)n(C)c(=O)n2C	-5.2	101.5*	4.2	5.2	-1.6	-0.42
O=c1c2cccc3c(N4CCOCC4)ccc(c32)c2nc3ccccc3n12	/	/	/	/	/	9.75*
COc1ccc(C(=O)NNC(=S)NC(=O)c2cccc([N+](=O)[O-])c2)cc1	0.5	81.3*	5.1	-0.5	-6.1	/
CCN1CN(Cc2ccco2)CNC1=S	-9.8	26.7	2.3	9.8	0.0	-0.15
CC1(C(=O)NCc2ccccc2)CCC(=O)N1CCCn1ccnc1 (configuration not stated)	/	/	0.6	/	/	/
COc1ccc(NC(=O)C(CC(C)C)NC(=O)C2CCCCC2)c(OC)c1 (configuration not stated)	82.3*	-10.3	1.3	-82.3	-1.3	0.24
Cc1ccc(C(=O)n2c3ccccc3c3ccccc32)cc1	74.1*	2.7	-3.8	-74.1	-2.8	/
C=C(C)c1nc(Oc2ccccc2)nc(Oc2ccccc2)n1	0.3	/	0.4	-0.3	/	/
Cc1cccc(NC(=O)CN2CCc3cc4c(cc3C2)OCCCO4)c1	-222.1	-4.6	-7.3	222.1*	-5.7	/
Cc1ccc(C)c(S(=O)(=O)N2CCN(Cc3ccc(O)c4ncccc34)CC2)c1	26.1	109.9*	10.9	-26.1	-5.0	-1.95
N/C(Cc1ccc(Cl)c(Cl)c1)=N\OC(=O)c1cccs1	-12.4	101.4*	-2.9	12.4	-5.4	1.54
CCNC(=S)NNC(=O)c1cc(-c2cccc(OC)c2)nc2ccccc12	-11.7	22.1	-0.5	11.7	-0.7	-0.48
O=C1c2ccccc2NC(c2ccc(-c3ccc(Br)cc3)o2)N1O (configuration not stated)	-1.7	102.0*	-2.6	1.7	-5.5	-0.03
